Active and inactive are the calls of the source. The calls are words filed in the database; no cut-off is given here.

The test system of experiment [1] is K562. In words: Cytotoxicity in drug sensitive human K562 cells assessed as reduction in cell viability at 10 uM incubated for 48 hrs by XTT assay relative to imatinib. It is filed as functional.
Experiment [2] concerns K-562R. Kind of experiment: Cytotoxicity in imatinib-resistant human K562R cells assessed as reduction cell viability incubated for 48 hrs by XTT assay. It is filed as functional, cell-based. Summed up:
(§1)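 K562-S (imatinib-sensitive) or K562-R (imatinib-resistant) CML cells were exposed to a range of concentrations for 48 h. Viability was read by XTT, and the IC50 was derived from the dose-response.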
For orientation: Formazan colour is commonly taken as a measure of viable cells.

Experiment [3] deals with K562. Kind of experiment: Cytotoxicity in drug sensitive human K562 cells assessed as reduction cell viability incubated for 48 hrs by XTT assay. It is filed as functional, cell-based. To be noted: for IC50: K562, 48 h. Summed up: as §1
Experiment [4] deals with K-562R. In words: Induction of apoptosis in imatinib-resistant human K562R cells assessed as induction of caspase-3 cleavage after 6 hrs by Western blot method. In kind it is functional, cell-based. The procedure, abridged:
(§2)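 Cell lysates were probed by western blot for procaspase 3 and for PARP, its preferred substrate, in K562-S and K562-R cells. Cleavage was scored after 6 h and 24 h of treatment.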
On the technique in general: A western blot detects proteins with antibodies after separation by electrophoresis.

For experiment [5], the system named is K562. In words: Induction of apoptosis in drug sensitive human K562 cells assessed as induction of PARP cleavage after 24 hrs by Western blot method. It is filed as functional, cell-based. Summed up: as §2
Experiment [6] relates to K562. In words: Potency index, ratio of IC50 for AICAR to IC50 for test compound in drug sensitive human K562 cells assessed as reduction cell viability incubated for 48 hrs by XTT assay. In kind it is functional.
The test system of experiment [7] is K562. Kind of experiment: Induction of apoptosis in drug sensitive human K562 cells assessed as induction of PARP cleavage after 6 hrs by Western blot method. In kind it is functional, cell-based. The procedure, abridged: as §2
For experiment [8], the system named is K562. Kind of experiment: Inhibition of autophagy in drug sensitive human K562 cells assessed as reduction in LC3-II accumulation by Western blot method. In kind it is functional, cell-based. Summed up:
(§3)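 Western blot of LC3 lipidation and cleavage, scored as conversion of LC3-I to LC3-II, in K562-S and K562-R cells. Untreated cells served as the baseline for LC3-II accumulation.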

Experiment [9] concerns K562. Kind of experiment: Induction of apoptosis in drug sensitive human K562 cells assessed as induction of caspase-3 cleavage after 24 hrs by Western blot method. In kind it is functional, cell-based. The procedure, abridged:
as §2

Experiment [10] concerns K-562R. Kind of experiment: Inhibition of autophagy in imatinib-resistant human K562R cells assessed as reduction in LC3-II accumulation by Western blot method. It is filed as functional, cell-based. Summed up: as §3
For experiment [11], the system named is K-562R. In words: Induction of apoptosis in imatinib-resistant human K562R cells assessed as induction of PARP cleavage after 24 hrs by Western blot method. It is filed as functional, cell-based. The procedure, abridged: as §2
Experiment [12] concerns K-562R. Kind of experiment: Induction of apoptosis in imatinib-resistant human K562R cells assessed as induction of caspase-3 cleavage after 24 hrs by Western blot method. It is filed as functional, cell-based. Summed up: as §2
Experiment [13] concerns K562. Kind of experiment: Induction of apoptosis in drug sensitive human K562 cells assessed as induction of caspase-3 cleavage after 6 hrs by Western blot method. In kind it is functional, cell-based. Summed up: as §2
The test system of experiment [14] is K-562R. Kind of experiment: Induction of apoptosis in imatinib-resistant human K562R cells assessed as induction of PARP cleavage after 6 hrs by Western blot method. In kind it is functional, cell-based. The procedure, abridged:
as §2

Regarding `COc1ccc(-c2cccn2C)cc1[C@@H]1O[C@H](CO)[C@@H](O)[C@H]1O`, the outcome in the experiment with K562 [1] was Active.

Turning to `COc1ccc(-c2cccc3ccccc23)cc1[C@@H]1O[C@H](COC(C)=O)[C@@H](OC(C)=O)[C@H]1OC(C)=O`, the Activity in the experiment with K562 [1] was over 30%.

For `COc1ccc(C#Cc2ccc(OC)c([C@@H]3O[C@H](CO)[C@@H](O)[C@H]3O)c2)cc1`, the outcome in the experiment with K562 [1] was Active.

For `COc1ccc(-c2cccn2C)cc1[C@@H]1O[C@H](COC(C)=O)[C@@H](OC(C)=O)[C@H]1OC(C)=O`, the result in the experiment with K562 [1] was Active.

As for `NC(=O)c1ncn([C@@H]2O[C@H](CO)[C@@H](O)[C@H]2O)c1N` [ACADESINE], the IC50 in the experiment on K-562R [2] is 800 µM.

Consider `COc1ccc(-c2ccccc2)cc1[C@@H]1O[C@H](COC(C)=O)[C@@H](OC(C)=O)[C@H]1OC(C)=O`, for which the outcome in the experiment with K562 [1] was Active.

Regarding `COc1ccc(C#Cc2ccc(C)cc2)cc1[C@@H]1O[C@H](COC(C)=O)[C@@H](OC(C)=O)[C@H]1OC(C)=O`, the outcome with K562 [1] was Active.

Turning to `COc1ccc(-c2cccs2)cc1[C@@H]1O[C@H](COC(C)=O)[C@@H](OC(C)=O)[C@H]1OC(C)=O`, in the experiment on K562 [1], the Activity was over 30%.

Take `COc1ccc(C#Cc2ccc(C)cc2)cc1[C@@H]1O[C@H](CO)[C@@H](O)[C@H]1O`: the result with K562 [1] was Active.

Take `COc1ccc(C#Cc2ccc(F)cc2)cc1[C@@H]1O[C@H](COC(C)=O)[C@@H](OC(C)=O)[C@H]1OC(C)=O`: the result in the experiment with K562 [1] was Active.

On to `COc1ccc(-c2ccc(C)cc2)cc1[C@@H]1O[C@H](CO)[C@@H](O)[C@H]1O`, for which the result in the experiment with K562 [1] was Active.

Take `COc1ccc(C#Cc2ccsc2)cc1[C@@H]1O[C@H](COC(C)=O)[C@@H](OC(C)=O)[C@H]1OC(C)=O`: the outcome with K562 [1] was inactive.

Turning to `Cc1ccc(NC(=O)c2ccc(CN3CCN(C)CC3)cc2)cc1Nc1nccc(-c2cccnc2)n1` [IMATINIB], the IC50 is over 50 µM in the experiment with K-562R [2] and 1.1 µM with K562 [3].

Regarding `COc1ccc(-c2ccc(C)cc2)cc1[C@@H]1O[C@H](COC(C)=O)[C@@H](OC(C)=O)[C@H]1OC(C)=O`, the result in the experiment with K562 [1] was Active.

`COc1ccc(-c2ccc3[nH]ccc3c2)cc1[C@@H]1O[C@H](COC(C)=O)[C@@H](OC(C)=O)[C@H]1OC(C)=O`: the result with K562 [1] was Active.

As for `COc1ccc(-c2ccco2)cc1[C@@H]1O[C@H](CO)[C@@H](O)[C@H]1O`, in the experiment on K562 [1], the result was Active.

Regarding `COc1ccc(-c2ccco2)cc1[C@@H]1O[C@H](COC(C)=O)[C@@H](OC(C)=O)[C@H]1OC(C)=O`, in the experiment on K562 [1], the outcome was Active.

Regarding `COc1ccc(C#Cc2ccc(OC)c([C@@H]3O[C@H](COC(C)=O)[C@@H](OC(C)=O)[C@H]3OC(C)=O)c2)cc1`, in the experiment on K562 [1], the Activity is given as over 30%.

As for `COc1ccc(-c2cc3ccccc3s2)cc1[C@@H]1O[C@H](COC(C)=O)[C@@H](OC(C)=O)[C@H]1OC(C)=O`, the outcome in the experiment with K-562R [4], in the experiment on K562 [5], with K562 [7], with K562 [9], in the experiment with K-562R [11] and with K-562R [12] was inactive. The outcome with K562 [13] and with K-562R [14] was inactive. In the experiment with K562 [6], the “Ratio IC50” value came out at 200. Moreover, the inhibition result in the experiment with K562 [8] and in the experiment on K-562R [10] was “Active” each time. Also, the IC50 in the experiment with K-562R [2] came to 2.9 µM; in the experiment with K562 [3] it was 4 µM. Moreover, the Activity entry in the experiment with K562 [3] was “Dose-dependent effect”; in the experiment on K562 [1], >30 - 80%.

As to `COc1ccc(-c2cccc3ccccc23)cc1[C@@H]1O[C@H](CO)[C@@H](O)[C@H]1O`, the result in the experiment on K562 [1] was Active.

Regarding `COc1ccc(-c2ccccc2)cc1[C@@H]1O[C@H](CO)[C@@H](O)[C@H]1O`, in the experiment with K562 [1], the outcome was Active.

For `COc1ccc(C#Cc2ccccc2)cc1[C@@H]1O[C@H](COC(C)=O)[C@@H](OC(C)=O)[C@H]1OC(C)=O`, in the experiment with K562 [1], the outcome was inactive.

For the molecule `COc1ccc(C#Cc2ccsc2)cc1[C@@H]1O[C@H](CO)[C@@H](O)[C@H]1O`, the outcome with K562 [1] was Active.

Turning to `COc1ccc(C#Cc2ccc(F)cc2)cc1[C@@H]1O[C@H](CO)[C@@H](O)[C@H]1O`, the result in the experiment on K562 [1] was Active.

In the case of `COc1ccc(C#Cc2ccccc2)cc1[C@@H]1O[C@H](CO)[C@@H](O)[C@H]1O`, the result in the experiment on K562 [1] was Active.

As for `COc1ccc(-c2cc3ccccc3s2)cc1[C@@H]1O[C@H](CO)[C@@H](O)[C@H]1O`, the Activity in the experiment on K562 [1] is 16%.

On to `COc1ccc(-c2cccs2)cc1[C@@H]1O[C@H](CO)[C@@H](O)[C@H]1O`, for which the outcome in the experiment with K562 [1] was Active.

`COc1ccc(-c2ccc3[nH]ccc3c2)cc1[C@@H]1O[C@H](CO)[C@@H](O)[C@H]1O`: in the experiment with K562 [1], the outcome was Active.

What is called IC50 is the point on the concentration scale where inhibition reaches its midpoint.

The values are drawn from ChEMBL document CHEMBL4118130, “Modular synthesis of new C-aryl-nucleosides and their anti-CML activity” (Bioorg Med Chem Lett, 2018).
